ChEMBL document CHEMBL4152188, “Design, synthesis and biological evaluation of C(4) substituted monobactams as antibacterial agents against multidrug-resistant Gram-negative bacteria” (Eur J Med Chem, 2018)
In brackets after ≈: the same amount, converted by molar mass.

Assays:
[1] = Elimination half life in human liver microsomes at 0.1 uM pre-incubated with compound followed by NADPH addition and measured after 60 mins by LC-MS/MS analysis; type: ADME, microsome; conditions: read-out: beta t1/2
[2] = tested on: Escherichia coli; assay: Antibacterial activity against extended-spectrum beta-lactamase producing Escherichia coli isolate 212648 after 18 hrs by CLSI broth microdilution method; type: functional; conditions: isolate 212648, 18 h
[3] = tested on: Escherichia coli; assay: Selectivity index, ratio of MIC for against extended-spectrum beta-lactamase producing Escherichia coli isolate 208687 to MIC for extended-spectrum beta-lactamase producing Escherichia coli isolate 208687 in presence of BPL; type: functional
[4] = tested on: Escherichia coli; assay: Antibacterial activity against Escherichia coli isolate 210737 after 18 hrs by CLSI broth microdilution method; type: functional; conditions: isolate 210737, 18 h
[5] = tested on: Escherichia coli; assay: Antibacterial activity against extended-spectrum beta-lactamase producing Escherichia coli isolate 208687 after 18 hrs by CLSI broth microdilution method; type: functional; conditions: isolate 208687, 18 h
[6] = tested on: Escherichia coli; assay: Antibacterial activity against extended-spectrum beta-lactamase producing Escherichia coli isolate 208687 after 18 hrs in presence of BPL by CLSI broth microdilution method; type: functional; conditions: isolate 208687, 18 h
In short: (§1)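 CLSI broth microdilution against clinical isolates (ESBL E. coli, KPC-2 MDR K. pneumoniae, IMP-4 MDR P. aeruginosa; five per species). Iron limitation: Mueller-Hinton broth supplemented with 16 mg/liter 2,2'-bipyridyl to complex iron and induce iron uptake systems. Read-out: MIC.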

[7] = tested on: Escherichia coli; assay: Antibacterial activity against Escherichia coli isolate 210737 after 18 hrs in presence of BPL by CLSI broth microdilution method; type: functional; conditions: isolate 210737, 18 h; in short: as §1
[8] = tested on: Escherichia coli; assay: Selectivity index, ratio of MIC for against Escherichia coli isolate 210737 to MIC for Escherichia coli isolate 210737 in presence of BPL; type: functional
[9] = tested on: Escherichia coli; assay: Selectivity index, ratio of MIC for against extended-spectrum beta-lactamase producing Escherichia coli isolate 212648 to MIC for extended-spectrum beta-lactamase producing Escherichia coli isolate 212648 in presence of BPL; type: functional
[10] = tested on: Escherichia coli; assay: Antibacterial activity against extended-spectrum beta-lactamase producing Escherichia coli isolate 209285 after 18 hrs by CLSI broth microdilution method; type: functional; conditions: isolate 209285, 18 h
[11] = tested on: Escherichia coli; assay: Antibacterial activity against extended-spectrum beta-lactamase producing Escherichia coli isolate 209285 after 18 hrs in presence of BPL by CLSI broth microdilution method; type: functional; conditions: isolate 209285, 18 h; in short: as §1
[12] = tested on: Escherichia coli; assay: Selectivity index, ratio of MIC for against extended-spectrum beta-lactamase producing Escherichia coli isolate 209285 to MIC for extended-spectrum beta-lactamase producing Escherichia coli isolate 209285 in presence of BPL; type: functional
[13] = tested on: Escherichia coli; assay: Antibacterial activity against extended-spectrum beta-lactamase producing Escherichia coli isolate 106342 after 18 hrs in presence of BPL by CLSI broth microdilution method; type: functional; conditions: isolate 106342, 18 h; in short: as §1
[14] = tested on: Klebsiella pneumoniae; assay: Selectivity index, ratio of MIC for against KPC-2 producing Klebsiella pneumoniae isolate 212423 to MIC for against KPC-2 producing Klebsiella pneumoniae isolate 212423 in presence of BPL; type: functional
[15] = tested on: Klebsiella pneumoniae; assay: Antibacterial activity against KPC-2 producing Klebsiella pneumoniae isolate 209632 after 18 hrs by CLSI broth microdilution method; type: functional; conditions: isolate 209632, 18 h
[16] = tested on: Klebsiella pneumoniae; assay: Selectivity index, ratio of MIC for against KPC-2 producing Klebsiella pneumoniae isolate 209632 to MIC for against KPC-2 producing Klebsiella pneumoniae isolate 209632 in presence of BPL; type: functional
[17] = tested on: Klebsiella pneumoniae; assay: Antibacterial activity against KPC-2 producing Klebsiella pneumoniae isolate 209735 after 18 hrs by CLSI broth microdilution method; type: functional; conditions: isolate 209735, 18 h
[18] = tested on: Klebsiella pneumoniae; assay: Antibacterial activity against KPC-2 producing Klebsiella pneumoniae isolate 209735 after 18 hrs in presence of BPL by CLSI broth microdilution method; type: functional; conditions: isolate 209735, 18 h; in short: as §1
[19] = tested on: Klebsiella pneumoniae; assay: Selectivity index, ratio of MIC for against KPC-2 producing Klebsiella pneumoniae isolate 209735 to MIC for against KPC-2 producing Klebsiella pneumoniae isolate 209735 in presence of BPL; type: functional
[20] = tested on: Klebsiella pneumoniae; assay: Antibacterial activity against KPC-2 producing Klebsiella pneumoniae isolate 212232 after 18 hrs by CLSI broth microdilution method; type: functional; conditions: isolate 212232, 18 h
[21] = tested on: Klebsiella pneumoniae; assay: Antibacterial activity against KPC-2 producing Klebsiella pneumoniae isolate 212232 after 18 hrs in presence of BPL by CLSI broth microdilution method; type: functional; conditions: isolate 212232, 18 h; in short: as §1
[22] = tested on: Klebsiella pneumoniae; assay: Selectivity index, ratio of MIC for against KPC-2 producing Klebsiella pneumoniae isolate 212232 to MIC for against KPC-2 producing Klebsiella pneumoniae isolate 212232 in presence of BPL; type: functional
[23] = tested on: Klebsiella pneumoniae; assay: Antibacterial activity against KPC-2 producing Klebsiella pneumoniae isolate 212229 after 18 hrs in presence of BPL by CLSI broth microdilution method; type: functional; conditions: isolate 212229, 18 h; in short: as §1
[24] = tested on: Klebsiella pneumoniae; assay: Selectivity index, ratio of MIC for against KPC-2 producing Klebsiella pneumoniae isolate 212229 to MIC for against KPC-2 producing Klebsiella pneumoniae isolate 212229 in presence of BPL; type: functional
[25] = tested on: Pseudomonas aeruginosa; assay: Antibacterial activity against IMP-4 producing Pseudomonas aeruginosa isolate 212886 after 18 hrs by CLSI broth microdilution method; type: functional; conditions: isolate 212886, 18 h
[26] = tested on: Pseudomonas aeruginosa; assay: Antibacterial activity against IMP-4 producing Pseudomonas aeruginosa isolate 212886 after 18 hrs in presence of BPL by CLSI broth microdilution method; type: functional; conditions: isolate 212886, 18 h; in short: as §1
[27] = tested on: Pseudomonas aeruginosa; assay: Selectivity index, ratio of MIC for against IMP-4 producing Pseudomonas aeruginosa isolate 212886 to MIC for against IMP-4 producing Pseudomonas aeruginosa isolate 212886 in presence of BPL; type: functional
[28] = tested on: Pseudomonas aeruginosa; assay: Antibacterial activity against IMP-4 producing Pseudomonas aeruginosa isolate 209471 after 18 hrs in presence of BPL by CLSI broth microdilution method; type: functional; conditions: isolate 209471, 18 h; in short: as §1
[29] = tested on: Pseudomonas aeruginosa; assay: Selectivity index, ratio of MIC for against IMP-4 producing Pseudomonas aeruginosa isolate 209471 to MIC for against IMP-4 producing Pseudomonas aeruginosa isolate 209471 in presence of BPL; type: functional
[30] = tested on: Pseudomonas aeruginosa; assay: Antibacterial activity against IMP-4 producing Pseudomonas aeruginosa isolate 208247 after 18 hrs by CLSI broth microdilution method; type: functional; conditions: isolate 208247, 18 h
[31] = tested on: Pseudomonas aeruginosa; assay: Antibacterial activity against IMP-4 producing Pseudomonas aeruginosa isolate 208247 after 18 hrs in presence of BPL by CLSI broth microdilution method; type: functional; conditions: isolate 208247, 18 h; in short: as §1
[32] = tested on: Pseudomonas aeruginosa; assay: Antibacterial activity against IMP-4 producing Pseudomonas aeruginosa isolate 209321 after 18 hrs by CLSI broth microdilution method; type: functional; conditions: isolate 209321, 18 h
[33] = tested on: Pseudomonas aeruginosa; assay: Selectivity index, ratio of MIC for against IMP-4 producing Pseudomonas aeruginosa isolate 209321 to MIC for against IMP-4 producing Pseudomonas aeruginosa isolate 209321 in presence of BPL; type: functional
[34] = tested on: Pseudomonas aeruginosa; assay: Antibacterial activity against IMP-4 producing Pseudomonas aeruginosa isolate 207272 after 18 hrs by CLSI broth microdilution method; type: functional; conditions: isolate 207272, 18 h
[35] = tested on: Pseudomonas aeruginosa; assay: Selectivity index, ratio of MIC for against IMP-4 producing Pseudomonas aeruginosa isolate 207272 to MIC for against IMP-4 producing Pseudomonas aeruginosa isolate 207272 in presence of BPL; type: functional

| SMILES | half-life at 0.1 µM [1] | MIC [2] | Selectivity Index [3] | MIC [4] | MIC [5] | MIC [6] | MIC [7] | Selectivity Index [8] | Selectivity Index [9] | MIC [10] | MIC [11] | Selectivity Index [12] | MIC [13] | Selectivity Index [14] | MIC [15] | Selectivity Index [16] | MIC [17] | MIC [18] | Selectivity Index [19] | MIC [20] | also measured |
| --- | --- | --- | --- | --- | --- | --- | --- | --- | --- | --- | --- | --- | --- | --- | --- | --- | --- | --- | --- | --- | --- |
| CC(C)C(O/N=C(\C(=O)N[C@@H]1C(=O)N(S(=O)(=O)O)[C@@H]1COC(N)=O)c1csc(N)n1)c1cc(=O)c(O)cn1O (stereo not given in full) | 2.93 h | 1 µg/mL (≈ 1.7 µM) | 2 | 0.25 µg/mL (≈ 0.424 µM) | 0.5 µg/mL (≈ 0.848 µM) | 0.25 µg/mL | 0.25 µg/mL | 1 | 4 | 0.5 µg/mL (≈ 0.848 µM) | 0.125 µg/mL | 4 | 0.25 µg/mL | 2 | 8 µg/mL (≈ 13.6 µM) | 4 | 32 µg/mL (≈ 54.3 µM) | 8 µg/mL | 4 | 1 µg/mL (≈ 1.7 µM) | MIC [21]: 0.25 µg/mL; Selectivity Index [22]: 4; MIC [23]: 0.25 µg/mL; Selectivity Index [24]: 4; MIC [25]: 4 µg/mL (≈ 6.78 µM); MIC [26]: 4 µg/mL; Selectivity Index [27]: 1; MIC [28]: 8 µg/mL; Selectivity Index [29]: 1; MIC [30]: 4 µg/mL (≈ 6.78 µM); MIC [31]: 4 µg/mL; MIC [32]: 8 µg/mL (≈ 13.6 µM); Selectivity Index [33]: 2; MIC [34]: 8 µg/mL (≈ 13.6 µM); Selectivity Index [35]: 2 |
| CC(C)C(O/N=C(\C(=O)N[C@@H]1C(=O)N(S(=O)(=O)O)[C@@H]1Cn1cc(COCc2cc(=O)c(O)cn2O)nn1)c1csc(N)n1)c1cc(=O)c(O)cn1O (stereo not given in full) | 1.33 h | 16 µg/mL (≈ 20.9 µM) | 16 | 16 µg/mL (≈ 20.9 µM) | 16 µg/mL (≈ 20.9 µM) | 1 µg/mL | 8 µg/mL | 2 | 2 | 16 µg/mL (≈ 20.9 µM) | 8 µg/mL | 2 | 8 µg/mL | 8 | 2 µg/mL (≈ 2.61 µM) | 8 | 2 µg/mL (≈ 2.61 µM) | 0.25 µg/mL | 8 | 2 µg/mL (≈ 2.61 µM) | MIC [21]: 0.25 µg/mL; Selectivity Index [22]: 8; MIC [23]: 0.25 µg/mL; Selectivity Index [24]: 8; MIC [25]: 4 µg/mL (≈ 5.22 µM); MIC [26]: 1 µg/mL; Selectivity Index [27]: 4; MIC [28]: 2 µg/mL; Selectivity Index [29]: 4; MIC [30]: 4 µg/mL (≈ 5.22 µM); MIC [31]: 4 µg/mL; MIC [32]: 8 µg/mL (≈ 10.4 µM); Selectivity Index [33]: 2; MIC [34]: 16 µg/mL (≈ 20.9 µM); Selectivity Index [35]: 8 |
